Measured values taken from ChEMBL document CHEMBL1134346, “Labeling and evaluation of N-[11C]methylated quinoline-2-carboxamides as potential radioligands for visualization of peripheral benzodiazepine receptors” (J Med Chem, 2001).

Species: Rattus norvegicus
Test: Tissue (spleen) distribution in Albino male CD rats after 90 minutes expressed as percent of injected dose per gram of organ.
Assay type: ADME, organism-based
Settings: in vivo, 1.5 h

Row | I.D./g [%] | SMILES
1 | 0.71 | CCC(C)N(C)C(=O)c1nc2ccccc2c(-c2ccccc2F)c1C (stereo not given)

Species: Rattus norvegicus
Test: Tissue (testicle) distribution in Albino male CD rats after 5 minutes expressed as percent of injected dose per gram of organ.
Assay type: ADME, organism-based
Settings: in vivo
Method in brief: (§1)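 Male albino CD rats (225-250 g) received the 11C-labelled radioligand in saline by tail-vein injection. Three rats per time point were decapitated under light ether anaesthesia at 5, 15, 30, 60 or 90 min. Blood was collected heparinized and plasma separated by centrifugation. The pituitary was dissected from the brain. Lung, liver (three-lobe pieces) and right deltoid muscle were sampled, washed in cold saline, gamma-counted and weighed. Results are %I.D./g.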

Row | I.D./g [%] | SMILES
2 | 0.04 | CCC(C)N(C)C(=O)c1nc2ccccc2c(-c2ccccc2F)c1C (stereo not given)

Species: Rattus norvegicus
Test: Tissue (testicle) distribution in Albino male CD rats after 60 minutes expressed as percent of injected dose per gram of organ.
Assay type: ADME, organism-based
Settings: in vivo, 1 h
Method in brief: as §1

Row | I.D./g [%] | SMILES
3 | 0.09 | CCC(C)N(C)C(=O)c1nc2ccccc2c(-c2ccccc2F)c1C (stereo not given)

Species: Rattus norvegicus
Test: Tissue (testicle) distribution in Albino male CD rats after 90 minutes expressed as percent of injected dose per gram of organ.
Assay type: ADME, organism-based
Settings: in vivo, 1.5 h

Row | I.D./g [%] | SMILES
4 | 0.08 | CCC(C)N(C)C(=O)c1nc2ccccc2c(-c2ccccc2F)c1C (stereo not given)

Species: Rattus norvegicus
Test: Tissue (kidney) distribution in Albino male CD rats after 30 minutes expressed as percent of injected dose per gram of organ.
Assay type: ADME, organism-based
Settings: in vivo, 0.5 h
Method in brief: (§2)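 Radioligand given in saline into tail vein of male albino CD rats (225-250 g); 100-200 µCi per animal, 1-2 Ci/µmol at injection depending on radioligand. Three rats per time point were decapitated under light ether anaesthesia. Blood, plasma, brain regions and washed organs were weighed and gamma-counted. Uptake is %I.D./g tissue, mean ± SD.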

Row | I.D./g [%] | SMILES
5 | 0.55 | CCC(C)N(C)C(=O)c1nc2ccccc2c(-c2ccccc2F)c1C (stereo not given)

Species: Rattus norvegicus
Test: Tissue (kidney) distribution in Albino male CD rats after 5 minutes expressed as percent of injected dose per gram of organ.
Assay type: ADME, organism-based
Settings: in vivo
Method in brief: as §2

Row | I.D./g [%] | SMILES
6 | 0.41 | CCC(C)N(C)C(=O)c1nc2ccccc2c(-c2ccccc2F)c1C (stereo not given)

Species: Rattus norvegicus
Test: Tissue (kidney) distribution in Albino male CD rats after 60 minutes expressed as percent of injected dose per gram of organ.
Assay type: ADME, organism-based
Settings: in vivo, 1 h
Method in brief: as §2

Row | I.D./g [%] | SMILES
7 | 0.51 | CCC(C)N(C)C(=O)c1nc2ccccc2c(-c2ccccc2F)c1C (stereo not given)

Species: Rattus norvegicus
Test: Tissue (kidney) distribution in Albino male CD rats after 90 minutes expressed as percent of injected dose per gram of organ.
Assay type: ADME, organism-based
Settings: in vivo, 1.5 h
Method in brief: as §2

Row | I.D./g [%] | SMILES
8 | 0.46 | CCC(C)N(C)C(=O)c1nc2ccccc2c(-c2ccccc2F)c1C (stereo not given)

Species: Rattus norvegicus
Test: Tissue (liver) concentration of radioactivity at 30 min post-injection into Albino male CD rats with vehicle.
Assay type: ADME, organism-based
Settings: in vivo, 0.5 h
Method in brief: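 Separate groups of five rats received tail-vein PK 11195 (1.4-1.6 mg; 5 mg/kg) in 30 µL DMSO:EtOH 1:1, or vehicle alone, immediately before iv radioligand (90-170 µCi in saline, 0.9-1 Ci/µmol). Rats were decapitated at 30 min and tissues gamma-counted; values are %I.D./g.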

Row | I.D./g [%] | SMILES
9 | 0.35 | CCC(C)N(C)C(=O)c1nc2ccccc2c(-c2ccccc2F)c1C (stereo not given)

Species: Rattus norvegicus
Test: Tissue (liver) distribution in Albino male CD rats after 60 minutes expressed as percent of injected dose per gram of organ.
Assay type: ADME, organism-based
Settings: in vivo, 1 h
Method in brief: as §1

Row | I.D./g [%] | SMILES
10 | 0.45 | CCC(C)N(C)C(=O)c1nc2ccccc2c(-c2ccccc2F)c1C (stereo not given)

Species: Rattus norvegicus
Test: Tissue (lung) distribution in Albino male CD rats after 30 minutes expressed as percent of injected dose per gram of organ.
Assay type: ADME, organism-based
Settings: in vivo, 0.5 h
Method in brief: as §1

Row | I.D./g [%] | SMILES
11 | 2.09 | CCC(C)N(C)C(=O)c1nc2ccccc2c(-c2ccccc2F)c1C (stereo not given)

Species: Rattus norvegicus
Test: Tissue (lung) distribution in Albino male CD rats after 60 minutes expressed as percent of injected dose per gram of organ.
Assay type: ADME, organism-based
Settings: in vivo, 1 h
Method in brief: as §1

Row | I.D./g [%] | SMILES
12 | 1.77 | CCC(C)N(C)C(=O)c1nc2ccccc2c(-c2ccccc2F)c1C (stereo not given)

Species: Rattus norvegicus
Test: Tissue (lung) distribution in Albino male CD rats after 90 minutes expressed as percent of injected dose per gram of organ.
Assay type: ADME, organism-based
Settings: in vivo, 1.5 h
Method in brief: as §1

Row | I.D./g [%] | SMILES
13 | 1.55 | CCC(C)N(C)C(=O)c1nc2ccccc2c(-c2ccccc2F)c1C (stereo not given)

Species: Rattus norvegicus
Test: Tissue (blood) distribution in Albino male CD rats after 15 minutes expressed as percent of injected dose per gram of organ.
Assay type: ADME, organism-based
Settings: in vivo, 0.25 h
Method in brief: as §2

Row | I.D./g [%] | SMILES
14 | 0.14 | CCC(C)N(C)C(=O)c1nc2ccccc2c(-c2ccccc2F)c1C (stereo not given)

Species: Rattus norvegicus
Test: Tissue (blood) distribution in Albino male CD rats after 60 minutes expressed as percent of injected dose per gram of organ.
Assay type: ADME, organism-based
Settings: in vivo, 1 h
Method in brief: as §2

Row | I.D./g [%] | SMILES
15 | 0.08 | CCC(C)N(C)C(=O)c1nc2ccccc2c(-c2ccccc2F)c1C (stereo not given)

Species: Rattus norvegicus
Test: Tissue (adrenal gland) distribution in Albino male CD rats after 15 minutes expressed as percent of injected dose per gram of organ.
Assay type: ADME, organism-based
Settings: in vivo, 0.25 h
Method in brief: as §2

Row | I.D./g [%] | SMILES
16 | 2.53 | CCC(C)N(C)C(=O)c1nc2ccccc2c(-c2ccccc2F)c1C (stereo not given)

Species: Rattus norvegicus
Test: Tissue (adrenal gland) distribution in Albino male CD rats after 30 minutes expressed as percent of injected dose per gram of organ.
Assay type: ADME, organism-based
Settings: in vivo, 0.5 h
Method in brief: as §2

Row | I.D./g [%] | SMILES
17 | 2.78 | CCC(C)N(C)C(=O)c1nc2ccccc2c(-c2ccccc2F)c1C (stereo not given)

Species: Rattus norvegicus
Test: Tissue (adrenal gland) distribution in Albino male CD rats after 5 minutes expressed as percent of injected dose per gram of organ.
Assay type: ADME, organism-based
Settings: in vivo
Method in brief: as §2

Row | I.D./g [%] | SMILES
18 | 1.12 | CCC(C)N(C)C(=O)c1nc2ccccc2c(-c2ccccc2F)c1C (stereo not given)

Species: Rattus norvegicus
Test: Tissue (spleen) distribution in Albino male CD rats after 15 minutes expressed as percent of injected dose per gram of organ.
Assay type: ADME, organism-based
Settings: in vivo, 0.25 h

Row | I.D./g [%] | SMILES
19 | 0.75 | CCC(C)N(C)C(=O)c1nc2ccccc2c(-c2ccccc2F)c1C (stereo not given)

Species: Rattus norvegicus
Test: Tissue (muscle) concentration of radioactivity at 30 min post-injection into Albino male CD rats with vehicle.
Assay type: ADME, organism-based
Settings: in vivo, 0.5 h
Method in brief: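 Blocking study in male albino CD rats, five per group. Immediately before the 11C radioligand (in saline, i.v. tail vein), rats received 30 µL tail-vein PK 11195 (5 mg/kg; 1.4-1.6 mg) in DMSO:EtOH 1:1, or vehicle. Rats were decapitated at 30 min. Tissues were dissected, washed, gamma-counted and weighed as in the biodistribution study. Results are %I.D./g.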

Row | I.D./g [%] | SMILES
20 | 0.05 | CCC(C)N(C)C(=O)c1nc2ccccc2c(-c2ccccc2F)c1C (stereo not given)
